# From ChEMBL document CHEMBL1275449, “Potent in vitro antifungal activities of naturally occurring acetylenic acids” (Antimicrob Agents Chemother, 2008)
# The source made the active and inactive calls. The calls are words filed in the database; no cut-off is given here.
# Columns and labels:
# Pichia kudriavzevii [1] = assay: Antifungal activity against Candida krusei ATCC 6258 after 48 hrs by CLSI method; assay type: functional, organism-based; details: ATCC 6258, 48 h
# Method in brief: (§1)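 Candida inocula came from 24–72-h SD agar colonies suspended in saline. They were diluted by OD630 standard curve into RPMI 1640 (0.2% dextrose, 0.03% glutamine, 0.165 M MOPS, pH 7.0) to 1.5 × 10³ CFU/ml. Compounds were run as 11 twofold dilutions in 20% DMSO-saline, in duplicate, at 35°C for 48 h, with OD530 read before and after. Percent growth at the top concentration, IC50, MIC, and MFC (SD agar plating) were derived.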
# Aspergillus niger [2] = assay: Antifungal activity against Aspergillus niger ATCC 16404 after 48 h by CLSI method; details: ATCC 16404, 48 h
# Candida albicans [3] = assay: Antifungal activity against Fluconazole resistant Candida albicans isolate 1 at 542.7 uM after 48 hrs by CLSI method; assay type: functional, organism-based
# Method in brief: (§2)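 Candida in CLSI broth microdilution. Saline colony suspension set to 1.5 × 10³ CFU/ml (final) in MOPS-buffered RPMI 1640, pH 7.0. Test agent given as twofold serial dilutions in 20% DMSO-saline, duplicate wells. 35°C for 48 h. Growth read as OD530 before and after incubation. Percent inhibition scored at the highest test concentration.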
# Trichophyton rubrum [4] = assay: Antifungal activity against Trichophyton rubrum ATCC 10218 by CLSI method; assay type: functional, organism-based
# Method in brief: (§3)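 Growth scraped from 1- to 6-week-old potato dextrose slants and filtered through Miracloth. Diluted in 5% Alamar blue-RPMI 1640 (MOPS pH 7.0) to 2.7 × 10⁴ CFU/ml. Eleven twofold dilutions in duplicate. Fluorescence at 544 nm excitation/590 nm emission read before and after 35°C, 5 days. IC50 fitted from percent growth. MIC taken as no detectable growth; MFC from clear or blue wells plated on PD agar.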
# Trichophyton rubrum [5] = assay: Antifungal activity against Trichophyton rubrum ATCC MYA-4438 by CLSI method; assay type: functional, organism-based; method in brief: as §3
# Candida albicans [6] = assay: Antifungal activity against Candida albicans assessed as inhibition of growth at 100 uM; assay type: functional, organism-based
# Trichophyton rubrum [7] = assay: Antifungal activity against Trichophyton rubrum ATCC MYA-4438 at 542.7 uM after 5 days by CLSI method; assay type: functional, organism-based
# Candida albicans [8] = assay: Antifungal activity against Candida albicans ATCC 60193 at 542.7 uM after 48 hrs by CLSI method; assay type: functional, organism-based; method in brief: as §1
# Candida albicans [9] = assay: Antifungal activity against Candida albicans ATCC 14053 at 542.7 uM after 48 hrs by CLSI method; assay type: functional, organism-based
# Candida albicans [10] = assay: Antifungal activity against Fluconazole resistant Candida albicans clinical isolate 1 after 48 hrs by CLSI method; assay type: functional, organism-based
# Method in brief: (§4)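 CLSI broth microdilution. Colonies from 24–72 h SD agar suspended in saline and sized by OD630 standard curve. Inoculum 1.5 × 10³ CFU/ml (final) in RPMI 1640 (0.2% dextrose, 0.03% glutamine, 0.165 M MOPS, pH 7.0). Twofold dilutions (11 levels) from 20% DMSO-saline, in duplicate. 35°C for 48 h, OD530 read before and after. IC50 fitted from % growth. MIC: no detectable growth. MFC: subculture onto SD agar.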
# [11] = test system: Trichophyton mentagrophytes; assay: Antifungal activity against Trichophyton mentagrophytes ATCC 9533 at 542.7 uM after 5 days by CLSI method; assay type: functional, organism-based
# Cryptococcus neoformans [12] = assay: Antifungal activity against Cryptococcus neoformans ATCC 66031 after 72 hrs by CLSI method; assay type: functional, organism-based; details: ATCC 66031, 72 h
# Method in brief: (§5)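 SD broth replaced RPMI because growth in RPMI was poor; other CLSI conditions were kept. Inoculum was 1.5 × 10³ CFU/ml from colonies on SD agar, checked by plating. Twofold serial dilutions (11 concentrations) in 20% DMSO-saline were tested in duplicate. OD530 was read before and after incubation at 35°C for 72 h. Percent growth gave IC50; the MIC is the lowest concentration with no detectable growth.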
# Trichophyton rubrum [13] = assay: Antifungal activity against Trichophyton rubrum ATCC 10218 at 542.7 uM after 5 days by CLSI method; assay type: functional, organism-based
# Aspergillus fumigatus [14] = assay: Antifungal activity against Aspergillus fumigatus ATCC 204305 at 542.7 uM after 48 hrs by CLSI method; assay type: functional, organism-based
# Candida albicans [15] = assay: Antifungal activity against Candida albicans ATCC 32354 after 48 hrs by CLSI method; assay type: functional, organism-based; details: ATCC 32354, 48 h; method in brief: as §4
# [16] = test system: Trichophyton mentagrophytes; assay: Antifungal activity against Trichophyton mentagrophytes ATCC MYA-4439 at 542.7 uM after 5 days by CLSI method; assay type: functional, organism-based
# Candida albicans [17] = assay: Antifungal activity against Candida albicans assessed as inhibition of morphogenesis at 10 uM; assay type: functional, organism-based
# Pichia kudriavzevii [18] = assay: Antifungal activity against Candida krusei ATCC 6258 at 542.7 uM after 48 hrs by CLSI method; assay type: functional, organism-based
# Method in brief: (§6)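 Yeast suspensions made from 3-5 colonies off 24-72 h SD agar plates in saline. They were diluted by OD630 standard curve in RPMI 1640 (0.2% dextrose, 0.03% glutamine, 0.165 M MOPS, pH 7.0) to 1.5 × 10³ CFU/ml. Twofold dilutions (11 concentrations, 20% DMSO-saline) run in duplicate. OD530 read before and after 35°C, 48 h. Line values are top test concentrations; no-growth endpoints give MIC/MFC.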
# Cryptococcus neoformans [19] = assay: Antifungal activity against Cryptococcus neoformans ATCC 90113 after 72 hrs by CLSI method; assay type: functional, organism-based; details: ATCC 90113, 72 h; method in brief: as §5
# Candida tropicalis [20] = assay: Antifungal activity against Candida tropicalis ATCC 750 at 542.7 uM after 48 hrs by CLSI method; assay type: functional, organism-based; method in brief: as §6
# Candida albicans [21] = assay: Antifungal activity against Fluconazole resistant Candida albicans clinical isolate 17 after 48 hrs by CLSI method; assay type: functional, organism-based; method in brief: as §4
# Aspergillus fumigatus [22] = assay: Antifungal activity against Aspergillus fumigatus ATCC 90906 at 542.7 uM after 48 hrs by CLSI method; assay type: functional, organism-based
# Nakaseomyces glabratus = assay: Antifungal activity against Candida glabrata ATCC 90030 at 542.7 uM after 48 hrs by CLSI method; assay type: functional, organism-based; method in brief: as §1
# Candida albicans [23] = assay: Antifungal activity against Candida albicans ATCC 200955 at 542.7 uM after 48 hrs by CLSI method; assay type: functional, organism-based; method in brief: as §1
# Candida tropicalis [24] = assay: Antifungal activity against Candida tropicalis ATCC 750 after 48 hrs by CLSI method; assay type: functional, organism-based; details: ATCC 750, 48 h; method in brief: as §6
# Candida albicans [25] = assay: Antifungal activity against Candida albicans ATCC 14053 after 48 hrs by CLSI method; assay type: functional, organism-based; details: ATCC 14053, 48 h; method in brief: as §4
# Candida albicans [26] = assay: Antifungal activity against Candida albicans ATCC 32354 at 542.7 uM after 48 hrs by CLSI method; assay type: functional, organism-based; method in brief: as §1
# Candida parapsilosis [27] = assay: Antifungal activity against Candida parapsilosis ATCC 22019 at 542.7 uM after 48 hrs by CLSI method; assay type: functional, organism-based; method in brief: as §6
# Aspergillus flavus = assay: Antifungal activity against Aspergillus flavus ATCC 204304 at 542.7 uM after 48 hrs by CLSI method; assay type: functional, organism-based
# Aspergillus niger [28] = assay: Antifungal activity against Aspergillus niger ATCC 16404 at 542.7 uM after 48 hrs by CLSI method; assay type: functional, organism-based
# [29] = test system: Trichophyton mentagrophytes; assay: Antifungal activity against Trichophyton mentagrophytes ATCC MYA-4439 by CLSI method; assay type: functional, organism-based; method in brief: as §3
# Candida parapsilosis [30] = assay: Antifungal activity against Candida parapsilosis ATCC 22019 after 48 hrs by CLSI method; assay type: functional, organism-based; details: Lodderomyces parapsilosis, ATCC 22019, 48 h; method in brief: as §6
# Candida albicans [31] = assay: Antifungal activity against Candida albicans ATCC 60193 after 48 hrs by CLSI method; assay type: functional, organism-based; details: ATCC 60193, 48 h; method in brief: as §4
# Candida albicans [32] = assay: Antifungal activity against Fluconazole resistant Candida albicans isolate 17 at 542.7 uM after 48 hrs by CLSI method; assay type: functional, organism-based; method in brief: as §2
# Candida albicans [33] = assay: Antifungal activity against Candida albicans ATCC 200955 after 48 hrs by CLSI method; assay type: functional, organism-based; details: ATCC 200955, 48 h; method in brief: as §4
# Candida albicans [34] = assay: Antifungal activity against Candida albicans ATCC 90028 at 542.7 uM after 48 hrs by CLSI method; assay type: functional, organism-based; method in brief: as §1
# [35] = test system: Trichophyton mentagrophytes; assay: Antifungal activity against Trichophyton mentagrophytes ATCC 9533 by CLSI method; assay type: functional, organism-based; method in brief: as §3
compound,measurement,setting,value
C=CCCCCCCCCC(=O)O [UNDECYLENIC ACID],IC50,Pichia kudriavzevii [1],> 543 µM
same,IC50,Aspergillus niger [2],415 µM
same,Activity,Candida albicans [3],inactive
same,IC50,Trichophyton rubrum [4],270 µM
same,MIC,Trichophyton rubrum [4],543 µM
same,IC50,Trichophyton rubrum [5],111 µM
same,MIC,Trichophyton rubrum [5],543 µM
same,inhibition,Candida albicans [6],inactive
same,Activity,Trichophyton rubrum [7],inactive
same,Activity,Candida albicans [8],inactive
same,Activity,Candida albicans [9],inactive
same,IC50,Candida albicans [10],> 543 µM
same,Activity,[11],inactive
same,IC50,Cryptococcus neoformans [12],2.7 µM
same,MFC,Cryptococcus neoformans [12],271 µM
same,MIC,Cryptococcus neoformans [12],136 µM
same,Activity,Trichophyton rubrum [13],inactive
same,Activity,Aspergillus fumigatus [14],inactive
same,IC50,Candida albicans [15],> 543 µM
same,Activity,[16],inactive
same,inhibition,Candida albicans [17],Active
same,Activity,Pichia kudriavzevii [18],inactive
same,IC50,Cryptococcus neoformans [19],25.3 µM
same,MFC,Cryptococcus neoformans [19],543 µM
same,MIC,Cryptococcus neoformans [19],271 µM
same,Activity,Candida tropicalis [20],inactive
same,IC50,Candida albicans [21],> 543 µM
same,Activity,Aspergillus fumigatus [22],inactive
same,Activity,Nakaseomyces glabratus,inactive
same,Activity,Candida albicans [23],inactive
same,IC50,Candida tropicalis [24],> 543 µM
same,IC50,Candida albicans [25],> 543 µM
same,Activity,Candida albicans [26],inactive
same,Activity,Candida parapsilosis [27],inactive
same,Activity,Aspergillus flavus,inactive
same,Activity,Aspergillus niger [28],inactive
same,IC50,[29],379 µM
same,MIC,[29],543 µM
same,IC50,Candida parapsilosis [30],> 543 µM
same,IC50,Candida albicans [31],> 543 µM
same,Activity,Candida albicans [32],inactive
same,IC50,Candida albicans [33],> 543 µM
same,Activity,Candida albicans [34],inactive
same,IC50,[35],279 µM
same,MIC,[35],543 µM
